{
  "source": "paper PMC3798158",
  "about": "(Journal of medicinal chemistry, 2013)",
  "key": {"[1]": {"target": "GAPDH (Oryctolagus cuniculus, UniProt P46406)", "sequence (P46406 whole entry)": "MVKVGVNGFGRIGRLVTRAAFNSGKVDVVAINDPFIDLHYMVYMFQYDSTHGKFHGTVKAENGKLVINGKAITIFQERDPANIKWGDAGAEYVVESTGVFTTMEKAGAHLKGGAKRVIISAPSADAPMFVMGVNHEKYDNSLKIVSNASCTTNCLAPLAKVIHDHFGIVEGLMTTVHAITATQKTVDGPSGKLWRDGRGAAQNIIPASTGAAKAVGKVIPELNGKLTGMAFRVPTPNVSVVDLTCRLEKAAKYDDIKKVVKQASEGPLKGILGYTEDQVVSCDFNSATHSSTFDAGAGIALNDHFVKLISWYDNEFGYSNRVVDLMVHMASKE", "test": "High resolution LC-MS of structural modifications of GAPDH tryptic peptides", "parameters": "species or system rabbit", "conditions": "for Products, GAPDH tryptic peptide V232–R245 (Cys 244) / Products, GAPDH tryptic peptide I143–K159 (Cys 149, Cys 153): LC-MS after trypsin digest, 10 eq. where printed; for Product at Cys 281 of GAPDH (peptide G269–K306): mass spectrometric data extraction from reaction mixture", "how_it_was_run": "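Rabbit muscle GAPDH was incubated with test compound (10 equiv), then trypsin-digested at 20:1 (w/w, monomer:trypsin), 37 °C, 12−16 h, in 50 mM Tris-HCl, and quenched by freezing at −20 °C. Positive-ion Orbitrap, resolution 60000; Cys-peptide modifications were assigned by m/z.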"}, "[2]": {"target": "T1, rabbit muscle GAPDH (Oryctolagus cuniculus, UniProt P46406)", "T1 sequence (P46406 whole entry)": "as above", "test": "In vitro inhibition of GAPDH", "assay_type": "biochemical", "conditions": "for GAPDH inhibition (in words): incubation of GAPDH"}, "[3]": {"target": "T1, rabbit muscle GAPDH", "test": "Reversibility of GAPDH inhibition by DTT", "assay_type": "biochemical", "conditions": "for GAPDH enzyme activity after treatment / GAPDH enzyme activity restored after DTT incubation: 1 μM compound, 60 min; for GAPDH enzyme activity restored after DTT incubation: then DTT"}, "[4]": {"target": "AhpC C165S (Salmonella typhimurium, UniProt P0A251, C166S)", "conditions": "LC-MS after Asp-N digest, 10 eq. where printed"}, "[5]": {"test_system": "myofilament", "conditions": "sensitizing myofilament responsiveness to calcium; cited from earlier work"}, "[6]": {"conditions": "cited from earlier work; for t1/2 of HNO release: neutral conditions"}, "[7]": {"test_system": "STAT3", "conditions": "similar to AS; cited from earlier work"}, "[8]": {"test": "Stopped-flow UV-vis kinetic decomposition", "assay_type": "physicochemical", "conditions": "compared with AS"}},
  "note": "“Also recorded” adds a separate entry of the source. Where a name gives a salt, the structure may show the parent alone. Read-outs that look alike come from different tables or passages of the source.",
  "data": [
    {"compound": "N[C@@H](CCC(=O)N[C@@H](CSN=O)C(=O)NCC(=O)O)C(=O)O", "note": "[GSNO, S-nitrosoglutathione]", "values": [
      {"measurement": "Products, GAPDH tryptic peptide V232–R245 (Cys 244)", "setting": "[1]", "result": "Nitrosylated product"},
      {"measurement": "GAPDH inhibition (in words)", "setting": "[2]", "result": "inhibition of enzyme activity"},
      {"measurement": "DTT reversibility of GAPDH inhibition (in words)", "setting": "[3]", "result": "completely DTT reversible"},
      {"measurement": "Products, C165S AhpC Asp-N peptide D41–G51 (Cys 46)", "setting": "[4]", "result": "Nitrosylated Product"}
    ]},
    {"compound": "O=Nc1ccccc1", "note": "[Nitrosobenzene, nitrosobenzene]", "values": [
      {"measurement": "Products, GAPDH tryptic peptide V232–R245 (Cys 244)", "setting": "[1]", "result": "Sulfinic acid"},
      {"measurement": "IC50", "setting": "[2]", "result": 230, "unit": "nM"},
      {"measurement": "Products, C165S AhpC Asp-N peptide D41–G51 (Cys 46)", "setting": "[4]", "result": "Sulfinic acid"}
    ]},
    {"compound": "CC(=O)OC1(N=O)CCCCC1", "note": "[compound 1, 1-Nitrosocyclohexyl acetate]", "values": [
      {"measurement": "effect on myocardial contractility", "setting": "[5]", "result": "enhances myocardial contractility more potently than AS"},
      {"measurement": "Products, GAPDH tryptic peptide I143–K159 (Cys 149, Cys 153)", "setting": "[1]", "result": "Internal disulfide; RSSR"},
      {"measurement": "Products, GAPDH tryptic peptide V232–R245 (Cys 244)", "setting": "[1]", "result": "Sulfinic acid"},
      {"measurement": "Product at Cys 281 of GAPDH (peptide G269–K306)", "setting": "[1]", "result": "sulfinic acid"},
      {"measurement": "GAPDH enzyme activity after treatment", "setting": "[3]", "result": "5 % of control"},
      {"measurement": "GAPDH enzyme activity restored after DTT incubation", "setting": "[3]", "result": "12 % of control"},
      {"measurement": "t1/2 of HNO release", "setting": "[6]", "result": 800, "unit": "min"},
      {"measurement": "Products, C165S AhpC Asp-N peptide D41–G51 (Cys 46)", "setting": "[4]", "result": "Sulfinic acid"}
    ]},
    {"compound": "CC(C)(C)C(=O)OC1(N=O)CCCCC1", "note": "[compound 2, 1-nitrosocyclohexyl pivalate]", "values": [
      {"measurement": "effect on STAT3 activation", "setting": "[7]", "result": "blocks STAT3 activation"},
      {"measurement": "effect on myocardial contractility", "setting": "[5]", "result": "no effect"},
      {"measurement": "Products, GAPDH tryptic peptide I143–K159 (Cys 149, Cys 153)", "setting": "[1]", "result": "Internal disulfide; RSSR"},
      {"measurement": "Products, GAPDH tryptic peptide V232–R245 (Cys 244)", "setting": "[1]", "result": "Sulfinic acid"},
      {"measurement": "t1/2 of HNO release", "setting": "[6]", "result": 2268, "unit": "min"},
      {"measurement": "Products, C165S AhpC Asp-N peptide D41–G51 (Cys 46)", "setting": "[4]", "result": "Sulfinic acid"}
    ]},
    {"compound": "O=NC1(OC(=O)C(F)(F)F)CCCCC1", "note": "[compound 3, 1-Nitrosocyclohexyl trifluoroacetate]", "values": [
      {"measurement": "HNO release rate relative to AS", "setting": "[8]", "result": "over 1000 times faster"},
      {"measurement": "Products, GAPDH tryptic peptide I143–K159 (Cys 149, Cys 153)", "setting": "[1]", "result": "Internal disulfide; RSSR"},
      {"measurement": "Products, GAPDH tryptic peptide V232–R245 (Cys 244)", "setting": "[1]", "result": "Sulfinamide,; also recorded: Sulfinic acid"}
    ]},
    {"compound": "O=S(=O)(NO)c1ccccc1Br", "note": "[o-Bromo-Piloty’s Acid]", "values": [
      {"measurement": "Products, GAPDH tryptic peptide I143–K159 (Cys 149, Cys 153)", "setting": "[1]", "result": "Internal disulfide; RSSR"},
      {"measurement": "Products, GAPDH tryptic peptide V232–R245 (Cys 244)", "setting": "[1]", "result": "Sulfinamide; also recorded: Sulfinic acid"},
      {"measurement": "Products, C165S AhpC Asp-N peptide D41–G51 (Cys 46)", "setting": "[4]", "result": "Sulfinamide; also recorded: Sulfinic acid"}
    ]},
    {"compound": "Diethylammonium-1- (N,N-diethylamino) diazen-1-ium- 1,2-diolate [DEANO]", "values": [
      {"measurement": "Products, GAPDH tryptic peptide V232–R245 (Cys 244)", "setting": "[1]", "result": "Nitrosylated product"},
      {"measurement": "GAPDH inhibition (in words)", "setting": "[2]", "result": "inhibition of enzyme activity"}
    ]},
    {"compound": "Sodium trioxidinitrate [AS]", "values": [
      {"measurement": "Products, GAPDH tryptic peptide I143–K159 (Cys 149, Cys 153)", "setting": "[1]", "result": "Internal disulfide; RSSR"},
      {"measurement": "Products, GAPDH tryptic peptide V232–R245 (Cys 244)", "setting": "[1]; listed as 14N AS", "result": "Sulfinamide; also recorded: Sulfinic acid"},
      {"measurement": "Product at Cys 281 of GAPDH (peptide G269–K306)", "setting": "[1]", "result": "sulfinamide"},
      {"measurement": "GAPDH enzyme activity after treatment", "setting": "[3]", "result": "23 % of control"},
      {"measurement": "GAPDH enzyme activity restored after DTT incubation", "setting": "[3]", "result": "51 % of control"},
      {"measurement": "rate constant of decomposition to HNO and nitrite", "setting": "[6]; pH 7, 37 °C", "result": 0.005, "unit": "s⁻¹"},
      {"measurement": "Products, C165S AhpC Asp-N peptide D41–G51 (Cys 46)", "setting": "[4]; listed as 14N AS", "result": "Sulfinamide; also recorded: Sulfinic acid"}
    ]}
  ]
}
